The source of these data is ChEMBL document CHEMBL1139365, “Inhibition of MDR1 activity in vitro by a novel class of diltiazem analogues: toward new candidates” (J Med Chem, 2009).

Activity calls are given as the source filed them. No cut-off for these calls is given here.

In test [1] the test system is A2780. Briefly: Antiproliferative activity against human A2780 cells after 3 days by MTT assay. The class given is functional, cell-based. As to conditions: for IC50: Homo sapiens, A2780, 72 h. The essentials:
(§1)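 Cells plated 6–8 h in 96-well plates. Compound alone, in duplicate at ≥5 concentrations (3-fold serial dilutions, top 100 μM), with final DMSO […] after predilution in FCS. After 3 days, MTT 4 h at 37 °C, formazan dissolved in DMSO, A540. IC50 taken from single dose–response curves; 3–4 experiments. A2780/DX3 kept doxorubicin-free 2–3 days beforehand.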

The nature of test [2]: Antiproliferative activity against human A2780/DX3 cells after 3 days by MTT assay. The following applies: for IC50: Homo sapiens, A2780/DX3, 72 h. The class given is functional, cell-based. The essentials: as §1
In test [3] the test system is A2780 ADR. Briefly: Reversal of P-gp 170-mediated multidrug resistance in human A2780/DX3 cells assessed as reduction in doxorubicin IC50 at IC5 pretreated for 6 hrs before doxorubicin administration measured after 3 days by MTT assay. Also noted: scale not given: the % may be the effect or the level left. The class given is cell-based. Put shortly:
(§2)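 A2780/DX3 cells went into medium holding the modulator at its MTT-derived 0% or 5% growth-inhibition concentration. Doxorubicin (30–0.048 μM serial dilutions, modulator kept constant) was added 6 h later. MTT (2 mg/mL) was added after 3 days for 4 h at 37 °C, formazan dissolved in DMSO, A540 read. IC50 came from dose–response curves, repeated 4–6 times. % reduction is versus doxorubicin alone in the same experiment. Kruskal–Wallis/Mann–Whitney tests.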

Test [4] concerns A2780 ADR. In words: Reversal of P-gp 170-mediated multidrug resistance in human A2780/DX3 cells assessed as reduction in doxorubicin IC50 at IC0 pretreated for 6 hrs before doxorubicin administration measured after 3 days by MTT assay. Format: cell-based. Also noted: scale not given: the % may be the effect or the level left. Put shortly: as §2
For test [5], the system named is A2780 ADR. In words: Reversal of P-gp 170-mediated multidrug resistance in human A2780/DX3 cells assessed as increase in intracellular doxorubicin accumulation at 5 times IC5 pretreated for 2 hrs before doxorubicin administration measured after 2 hrs by flow cytometry. Format: cell-based. Put shortly: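 A2780/DX3 cells (kept in 0.1 μM doxorubicin, drug withdrawn 2–3 days before use) seeded in flasks, grown 24 h to 75–85% confluence. Modulator given at five times the 5%-growth-inhibition concentration for 2 h, then 10 μM doxorubicin for 2 h more. Cells trypsinized, fixed in 3.7% paraformaldehyde/2% sucrose in PBS. Flow cytometry, 488 nm excitation, 575 nm bandpass. Read-out is MFI, with % increase taken from the MFI ratio to doxorubicin alone.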

Test [6] is described as follows: Down regulation of P-gp 170 expression in human A2780/DX3 cells after 72 hrs by flow cytometry. The class given is functional, cell-based. Put shortly: (§3)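 Cells exposed 72 h to compound at concentrations giving 5% or 0% growth inhibition. Then washed in PBS/2% FCS; 2.5 × 10^5 cells stained at 4 °C with anti-Pgp MM4.17 monoclonal, then FITC goat anti-mouse IgG, and analysed by flow cytometry.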

The subject of test [7] is A2780. In words: Down regulation of P-gp 170 expression in human A2780 cells after 72 hrs by flow cytometry. The class given is functional, cell-based. The essentials:
as §3

Test [8] relates to A2780. In words: Antiproliferative activity against human A2780 cells at 2.9 uM after 3 days by MTT assay. As to conditions: A2780, 72 h. The class given is functional.
A short description of test [9]: Antiproliferative activity against human A2780/DX3 cells at 4.0 uM after 3 days by MTT assay. The class given is functional. The following applies: A2780/DX3, 72 h.
Test [10] deals with A2780. Briefly: Antiproliferative activity against human A2780 cells at 0.14 uM after 3 days by MTT assay. As to conditions: A2780, 72 h. Format: functional.
Test [11] can be described thus: Antiproliferative activity against human A2780/DX3 cells at 0.81 uM after 3 days by MTT assay. Format: functional. As to conditions: A2780/DX3, 72 h.

Take `CCCCCOC1(c2ccc(Cl)cc2)SC=C(C)n2c1noc2=O` (stereo not given): the IC5 in the test with A2780 [1] was determined as 7.8 µM; in [2], 19 µM. In addition, the IC50 (with A2780 [1]; in test [2]) was above 100 µM in each case. Moreover, the Activity in the test on A2780 ADR [3] is -38%; with A2780 ADR [4], -39%; in the test with A2780 ADR [5], 248%. For the same compound, the result (in test [6]; in the test with A2780 [7]) was inactive. Also, the inhibition at 2.9 µM in the test on A2780 [8] was 0%. In [9], the inhibition at 4 µM was 0%.
Compound `O=c1onc2n1C=CSC2(O)c1ccc(Cl)cc1` (stereo not given) displayed an inhibition at 0.14 µM with A2780 [10] of 0%. In addition, the IC5 with A2780 [1] was found to be 0.48 µM; in test [2], 3.02 µM. The IC50 (in the test on A2780 [1]; in test [2]) was above 100 µM in each case. Further, the Activity with A2780 ADR [3] was 10%; with A2780 ADR [4] it was 3%; in the test on A2780 ADR [5] it was below 48%. The inhibition at 0.81 µM in test [11] is 0%.
